The test system of series [1] is ECa-109 cell line. The experiment in a line: Phototoxicity against human ECA109 cells assessed as decrease in cell viability after 24 hrs at 16 J/cm2 irradiation by MTT assay. Conditions: ECa-109, light or radiation study. The series is classed as functional, cell-based. The method in brief: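 Eca-109 cells (5×10^4/well, attached for 24 h) took up compound (0–16 μM) for 24 h. They were washed with PBS and irradiated with Nd:YAG laser at 16 J/cm²: 635 nm for porphins, 650 nm for chlorins, 730 nm for bacteriochlorins. MTT viability was read 24 h later, and IC50 was derived.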
In general terms: Tetrazolium dyes change colour on reduction, which living cells bring about.

Series [2] in a line: Induction of singlet oxygen generation assessed as singlet oxygen quantum yield by measuring DPBF chemical oxidation in DMF solution incubated up to 8 mins at 5 mW/cm2 laser irradiation by UV-Vis spectrophotometry. The series is classed as functional.
The nature of series [3]: Dark toxicity in human ECA109 cells assessed as decrease in cell viability after 24 hrs by MTT assay. The series is classed as cell-based, ECa-109.
A short description of series [4]: Dark toxicity in human ECA109 cells assessed as cell survival at 20 uM after 24 hrs by MTT assay relative to control. The format is cell-based, ECa-109. Conditions: read-out: Survival. In a few lines:
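Eca-109 human esophageal carcinoma cells in RPMI-1640 with 10% FBS, trypsinised and seeded at 5×10^4 cells per well, attached for 24 h. Photosensitiser in medium (0 to 60 μM) was taken up for 24 h and the cells were not irradiated. Viability was read by MTT colorimetric assay 24 h after treatment.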

A short description of series [5]: Induction of singlet oxygen generation assessed as singlet oxygen quantum yield by measuring DPBF chemical oxidation in DMF solution incubated up to 4 mins at 5 mW/cm2 laser irradiation by UV-Vis spectrophotometry. The format is functional.
A short description of series [6]: Induction of singlet oxygen generation assessed as singlet oxygen quantum yield by measuring DPBF chemical oxidation in DMF solution incubated up to 5 mins at 5 mW/cm2 laser irradiation by UV-Vis spectrophotometry. The format is functional.
Series [7] relates to ECa-109 cell line. The series can be described thus: Antitumor activity against human ECA109 cells xenografted in BALB/c nude mouse assessed as tumor size at 5 mg/kg, iv measured every other day up to 14 days. The format is functional, organism-based. In a few lines: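 Four-week-old female BALB/c nude mice were given 5×10^6 Eca-109 cells s.c. in PBS into the right forelimb. At about 100 mm³ (~14 days), the compound was given at 5 mg/kg in 0.2 mL via the lateral tail vein, with no irradiation; 6 mice/group. Orthogonal L and W were measured every two days for 14 days, and V = LW²/2.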
(Xenograft models place foreign cells or tissue in a host animal.)

Series [8] deals with ECa-109 cell line. The experiment in a line: Antitumor activity against human ECA109 cells xenografted in BALB/c nude mouse assessed as tumor size at 5 mg/kg, iv treated for 24 hrs before 120 J/cm2 laser light irradiation for 5 mins and measured every other day up to 14 days (reference value: 785 +/- 37 mm3). The series is classed as functional. The method in brief:
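Eca-109 s.c. xenografts (5×10^6 cells, right forelimb) were grown in female BALB/c nude mice to ~100 mm³. Compound 5 mg/kg in 0.2 mL went i.v. into the tail vein. At 24 h, restrained unanaesthetised mice got 730 nm laser at 120 J/cm² to the tumour. Controls received no PS or light; 6 mice/group. Volume LW²/2 was taken every two days for 14 days.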

A short description of series [9]: Drug uptake in lysosomes of human ECA109 cells at 10 uM after 4 hrs by Lyso Blue dye-based confocal fluorescence microscopic method. The format is ADME, subcellular, Lysosome. Conditions: eca-109, 4 h. In a few lines: (§1)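 Eca-109 cells were plated on poly-L-lysine-coated coverslips at 1×10^5 cells/mL. After 24 h, they took up 10 μM compound in the dark for 4 h at 37 °C. They were stained with Mito-tracker Green or Lyso-Blue for 20 min at 37 °C, rinsed, and fixed in 4% paraformaldehyde at 4 °C for 30 min. Confocal imaging used sequential scans, exciting at 490 nm (Mito), 373 nm (Lyso, PS).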

Series [10] can be described thus: Drug uptake in mitochondria of human ECA109 cells at 10 uM after 4 hrs by Mito Tracker green dye-based confocal fluorescence microscopic method. Conditions: eca-109, 4 h. The format is ADME. The method in brief: as §1

The source made the active and inactive calls. No cut-off for these calls is given here.

Take `COc1ccc(-c2c3nc(cc4ccc([nH]4)c(-c4ccc(OC)c(OCC(=O)O)c4)c4nc(cc5ccc2[nH]5)CC4)CC3)cc1OCC(=O)O`: the IC50 in the series on ECa-109 cell line [1] is 3.09 µM. Further, the DPBF oxidation rate constant in series [2] was 38.7 ×10⁻² k/min. Moreover, the IC50 at 24 h in series [3] worked out at 187 µM. Moreover, the viability at 24 h, 20 µM in series [4] was determined as 80%.

For `O=C(O)CCCOc1cccc(-c2c3nc(cc4ccc([nH]4)c(-c4cccc(OCCCC(=O)O)c4)c4nc(cc5ccc2[nH]5)C=C4)C=C3)c1`, in the series on ECa-109 cell line [1], the IC50 is 8.19 µM. In addition, the DPBF oxidation rate constant in [2] stood at 1.93 ×10⁻² k/min. For the same compound, the IC50 at 24 h in series [3] was found to be 271 µM. Besides, the viability at 24 h, 20 µM in series [4] is 80%.

Consider `COc1ccc(-c2c3nc(cc4ccc([nH]4)c(-c4ccc(OC)c(OCCCC(=O)O)c4)c4nc(cc5ccc2[nH]5)C=C4)C=C3)cc1OCCCC(=O)O`, for which, in the series with ECa-109 cell line [1], the IC50 worked out at 10.1 µM. For the same compound, the DPBF oxidation rate constant in [2] turned out to be 1.68 ×10⁻² k/min. The IC50 at 24 h in [3] stood at 183 µM. Also, the viability at 24 h, 20 µM in [4] worked out at 80%.

For the compound `O=C(O)CCCOc1cccc(-c2c3nc(cc4ccc([nH]4)c(-c4cccc(OCCCC(=O)O)c4)c4nc(cc5ccc2[nH]5)CC4)C=C3)c1`, the IC50 in the series on ECa-109 cell line [1] worked out at 2.65 µM. Moreover, the DPBF oxidation rate constant in [2] came to 24.9 ×10⁻² k/min. For the same compound, in series [3], the IC50 at 24 h was greater than 300 µM. In addition, in series [4], the viability at 24 h, 20 µM came out at 80%.

`COc1ccc(-c2c3nc(cc4ccc([nH]4)c(-c4ccc(OC)c(OCCCC(=O)O)c4)c4nc(cc5ccc2[nH]5)CC4)CC3)cc1OCCCC(=O)O`: the IC50 in the series with ECa-109 cell line [1] is 2.47 µM. Further, the IC50 at 24 h in series [3] is greater than 300 µM. In addition, the Activity in series [5] was determined as 48.6 ×10⁻² k/min. Further, the viability at 24 h, 20 µM in series [4] was determined as 80%.

`O=C(O)COc1cccc(-c2c3nc(cc4ccc([nH]4)c(-c4cccc(OCC(=O)O)c4)c4nc(cc5ccc2[nH]5)CC4)C=C3)c1`: the IC50 in the series with ECa-109 cell line [1] came to 3.31 µM. Besides, in [3], the IC50 at 24 h was found to be 91.8 µM. Moreover, in series [6], the Activity was 4.06 ×10⁻² k/min. Moreover, in [4], the viability at 24 h, 20 µM came to 80%.

As for `COc1ccc(-c2c3nc(cc4ccc([nH]4)c(-c4ccc(OC)c(OCC(=O)O)c4)c4nc(cc5ccc2[nH]5)CC4)C=C3)cc1OCC(=O)O`, in the series on ECa-109 cell line [1], the IC50 came out at 3.14 µM. The DPBF oxidation rate constant in [2] amounted to 14.2 ×10⁻² k/min. Besides, the IC50 at 24 h in [3] turned out to be 111 µM. In addition, the viability at 24 h, 20 µM in [4] worked out at 80%.

As to `O=C(O)COc1cccc(-c2c3nc(cc4ccc([nH]4)c(-c4cccc(OCC(=O)O)c4)c4nc(cc5ccc2[nH]5)CC4)CC3)c1`, in the series on ECa-109 cell line [1], the IC50 was determined as 2.62 µM. The DPBF oxidation rate constant in [2] came out at 30.9 ×10⁻² k/min. Also, the IC50 at 24 h in series [3] turned out to be 162 µM. Besides, the viability at 24 h, 20 µM in [4] came out at 80%.

Consider `O=C(O)COc1cccc(-c2c3nc(cc4ccc([nH]4)c(-c4cccc(OCC(=O)O)c4)c4nc(cc5ccc2[nH]5)C=C4)C=C3)c1`, for which the IC50 with ECa-109 cell line [1] was determined as 9.41 µM. Moreover, the DPBF oxidation rate constant in series [2] came to 0.829 ×10⁻² k/min. In addition, the IC50 at 24 h in series [3] stood at 74.6 µM. Also, the viability at 24 h, 20 µM in series [4] was determined as 80%.

As for `COc1ccc(-c2c3nc(cc4ccc([nH]4)c(-c4ccc(OC)c(OCCCC(=O)O)c4)c4nc(cc5ccc2[nH]5)CC4)C=C3)cc1OCCCC(=O)O`, the IC50 in the series with ECa-109 cell line [1] was determined as 2.83 µM. In [2], the DPBF oxidation rate constant stood at 19.8 ×10⁻² k/min. Besides, the IC50 at 24 h in series [3] is greater than 300 µM. Moreover, in series [4], the viability at 24 h, 20 µM worked out at 80%.

With `O=C(O)CCCOc1cccc(-c2c3nc(cc4ccc([nH]4)c(-c4cccc(OCCCC(=O)O)c4)c4nc(cc5ccc2[nH]5)CC4)CC3)c1`, the result in the series with ECa-109 cell line [7] was inactive. Also, the Activity in the series on ECa-109 cell line [8] was determined as 126 mm3; in series [6] it was 69.1 ×10⁻² k/min. Moreover, the IC50 in the series with ECa-109 cell line [1] was determined as 2.43 µM. Besides, the Drug uptake result in series [9] and in series [10] was “Active” throughout. Further, the IC50 at 24 h in series [3] was greater than 500 µM. In addition, the viability at 24 h, 20 µM in series [4] came to 80%.

For the compound `COc1ccc(-c2c3nc(cc4ccc([nH]4)c(-c4ccc(OC)c(OCC(=O)O)c4)c4nc(cc5ccc2[nH]5)C=C4)C=C3)cc1OCC(=O)O`, in the series on ECa-109 cell line [1], the IC50 stood at 12.5 µM. For the same compound, the DPBF oxidation rate constant in series [2] turned out to be 2.41 ×10⁻² k/min. Also, in [3], the IC50 at 24 h worked out at 158 µM. Also, the viability at 24 h, 20 µM in [4] came out at 80%.

Broadly, the IC50 is the concentration needed to halve the response being measured.

(Values after ChEMBL document CHEMBL4382209, “Comparison between porphin, chlorin and bacteriochlorin derivatives for photodynamic therapy: Synthesis, photophysical properties, and biological activity” (Eur J Med Chem, 2018).)
